Experimental data of several laboratories.
Compare with care: the assays were run in different laboratories.

O=C(CN1C(=O)/C(=C/c2ccc[nH]2)SC1=S)Nc1ccccc1  inhibition (A549; cell growth or viability, MTT; 10 µM): 21.4%
O=C(Cc1c[nH]c2ccccc12)Nc1cccc(F)c1  IC50 (ABTS scavenging): 1120 nM
O=C(CN1C(=O)/C(=C/c2ccccc2O)SC1=S)Nc1ccccc1  inhibition (A549; cell growth or viability, MTT; 10 µM): 34.5%
COc1ccc(-c2ccc(-c3ccc(C(=N)N)nc3)s2)cc1Cl  GI50 (U-251; cell growth or viability, SRB): 1820 nM
COc1ccc(OC)c(NC(=O)Cc2c[nH]c3ccccc23)c1  IC50 (ABTS scavenging): 1430 nM
COc1ccccc1-c1n[nH]c2nc(N[C@H]3CC[C@H](NS(=O)(=O)CCCOCCOCCNC(=O)OC(C)(C)C)CC3)ncc12  EC50 (Leishmania donovani; parasite growth; THP-1; intracellular, amastigote): 5.24 µM
Clc1ccccc1C(c1ccccc1)(c1ccccc1)n1ccnc1  inhibition zone (Mucor; microbial growth, disc diffusion; 20000 µg/mL): 22 mm
O=C(CN1C(=O)/C(=C/c2cccc([N+](=O)[O-])c2)SC1=S)Nc1ccccc1  inhibition (PC-3; cell growth or viability, MTT; 10 µM): 17.6%
CC1(C)S[C@@H]2[C@H](NC(=O)[C@H](N)c3ccccc3)C(=O)N2[C@H]1C(=O)O  MIC (Moraxella catarrhalis; microbial growth, broth dilution; ATCC25238): < 0.25 µg/mL
COc1cc(NC(=O)Cc2c[nH]c3ccccc23)ccc1C  IC50 (ABTS scavenging): 1110 nM
COc1cc(Nc2nccc(-c3cnn4nc(OC)ccc34)n2)cc(C(F)(F)F)c1  IC50 (Ishikawa; cell growth or viability, ATP luminescence): 450 nM
O=C(Nc1ccccc1-c1ccc(F)c(F)c1)c1nccnc1C(F)(F)F  EC50 (Colletotrichum gloeosporioides; microbial growth): > 100 µg/mL
